Assay results published in ChEMBL document CHEMBL5042480, “3CL Protease Inhibitors with an Electrophilic Arylketone Moiety as Anti-SARS-CoV-2 Agents” (J Med Chem, 2022).
Calls of active or inactive are those of the source. The rule behind the calls is not given here. Where a SMILES comes first, the peptide text is derived from it. The star is where a group is joined. Cbz = O=C(OCc1ccccc1)*; CF3 = FC(F)(F)*

Legend:
[1] = Competitive inhibition of recombinant C-terminal His-tagged SARS coronavirus 2 3CL protease using Boc-Abu-Tle-Leu-Gln-AMC as substrate incubated for 5 mins by plate reader analysis; set-up: species or system Severe acute respiratory syndrome coronavirus 2
Procedure, shortened: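 Competitive-inhibition kinetics: fluorogenic substrate at 15, 30, 45, 60 and 75 μM was combined with inhibitor at 0, 10, 20, 30, 40 and 50 nM, and product formation was monitored for 10 min. Data were analysed by Lineweaver–Burk plot and global fit to a competitive model. Three independent experiments were run.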

SARS-CoV-2 = experiment: Antiviral activity against SARS coronavirus 2 infected in African green monkey Vero cells assessed as blockade of viral proliferation at 25 uM incubated for 48 hrs by cytopathic effect assay; type: functional, organism-based; conditions: Severe acute respiratory syndrome coronavirus 2
[2] = Inhibition of recombinant C-terminal His-tagged SARS coronavirus 1 3CL protease using Boc-Abu-Tle-Leu-Gln-AMC as substrate incubated for 5 mins by Cheng-Prusoff equation analysis; set-up: species or system Severe acute respiratory syndrome-related coronavirus
[3] = Inhibition of recombinant C-terminal His-tagged SARS coronavirus 2 3CL protease using Boc-Abu-Tle-Leu-Gln-AMC as substrate incubated for 5 mins by Cheng-Prusoff equation analysis; set-up: species or system Severe acute respiratory syndrome coronavirus 2
Procedure, shortened: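 His-tagged 3CLpro (8 ng/μL final) was assayed in 50 mM MOPS pH 7.2 with 10 mM NaCl, 1 mM EDTA and 0.01% Triton X-100. Substrate was 50 μM final (about Km) and DMSO 4% final. Inhibitor and substrate were preincubated 5 min at 37 °C, then enzyme was added and fluorescence (ex 360/em 460 nm) read for 10 min. At least 11 concentrations were tested; IC50 came from nonlinear regression and Ki from Cheng–Prusoff. n = 3.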

| SMILES | Ki [1] [nM] | Activity (SARS-CoV-2) | Ki [2] [nM] | Ki [3] [nM] |
| --- | --- | --- | --- | --- |
| CC(C)C[C@H](NC(=O)[C@@H](NC(=O)OCc1ccccc1)C(C)C)C(=O)N[C@@H](C[C@@H]1CCNC1=O)C(=O)c1nc2ccccc2s1 | 19.8 | Active | 4.1 | 14.5 |
| CC(C)C[C@H](NC(=O)[C@@H](NC(=O)[C@H](C)NC(=O)OCc1ccccc1)C(C)C)C(=O)N[C@@H](CCC(N)=O)C(=O)C(F)(F)F (Cbz-AVLQ-CF3) |  |  | 135000 |  |
